Like-named read-outs stand apart in the source and are kept apart here. Ends that are not written are not given here.
What was measured:
[1] = system: PAK2 (pT402) in pancreatic acini; assay: Effect of post-receptor stimulants on T402 PAK2 phosphorylation; type: cell-based, rat; conditions: 1 μM each, 5 min
[2] = system: PAK2 (pT402) in pancreatic acini; type: cell-based, rat
[3] = system: PAK2 (pT402) in pancreatic acini; type: cell-based, rat; conditions: for PAK2 inhibition: IPA-3 40 μM, 15 min
[4] = system: ERK1/2 (p42/44) in pancreatic acini; assay: Effect of PAK2 inhibition on ERK1/2; type: cell-based, rat
[5] = system: rat pancreatic acinar cells (amylase release); assay: Effect of PAK2 inhibition on amylase release; type: cell-based; conditions: for Amylase secretion (% total), inhibitor with CCK 0.01 nM: 40 μM inhibitor/analogue + CCK 0.01 nM, CCK alone 11.9 ± 2.2; for Amylase secretion (% total), inhibitor with CCK 0.01 nM / Amylase secretion (% total), inhibitor with CCK 0.1 nM / Amylase secretion (% total), inhibitor with bombesin / Amylase secretion (% total), inhibitor without secretagogue / Amylase secretion (% total), no inhibitor: 30 min; for Amylase secretion (% total), inhibitor with CCK 0.1 nM: 40 μM inhibitor/analogue + CCK 0.1 nM, CCK alone 15.7 ± 0.4; for Amylase secretion (% total), inhibitor with bombesin: 40 μM inhibitor/analogue + bombesin 10 nM, bombesin alone 15.2 ± 0.8; for Amylase secretion (% total), inhibitor without secretagogue: 40 μM inhibitor/analogue, no secretagogue; for Amylase secretion (% total), no inhibitor: 5–10 experiments, untreated 3.8 ± 0.3, p<0.05 vs control
Method in brief: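 Secretagogues were CCK (0.01 or 0.1 nM) or bombesin (10 nM). Amylase released over a 30 min incubation was measured with Phadebas reagent and expressed as % of total cellular amylase. Means of 5–10 experiments.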

[6] = system: PAK2 (pT402) in pancreatic acini; assay: PAK2 T402 phosphorylation after stimulation by secretagogues and growth factors; type: cell-based, rat; conditions: for PAK2 activation (abstract, words): rat pancreatic acini; for effect on phosphorylation of (T402) PAK2: VIP 10 nM, secretin 10 nM, endothelin 1 10 nM, 1 min; for T402 PAK2 phosphorylation by growth factors, % of control: EGF 10 nM 5 min, bFGF 100 ng/ml 5 min, PDGF 100 ng/ml 10 min (p<0.05), insulin 1 μM 10 min (p=0.08), 5 independent experiments; for effect of growth factors on PAK2 threonine 402 phosphorylation: IGF-1 100 nM 10 min, HGF 1 nM 10 min, insulin 1 μM 10 min
[7] = system: PAK2 (pT402) in pancreatic acini; assay: Time course of CCK and EGF stimulation of PAK2 T402 phosphorylation; type: cell-based, rat; conditions: for T402 PAK2 phosphorylation at 1 minute: 1 min; for T402 PAK2 phosphorylation at 1 minute / duration of increase in phospho-T402 PAK2 / time of maximum T402 PAK2 phosphorylation: CCK 100 nM or EGF 10 nM
[8] = system: PAK2 (pT402) in pancreatic acini; assay: Dose-response effect of CCK and CCK-JMV on T402 PAK2 phosphorylation; type: cell-based, rat; conditions: 3 min
Method in brief: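 Rat pancreatic acini were dispersed by collagenase and pre-incubated 2 h at 37 °C in HEPES-buffered (pH 7.45) standard incubation solution. They were then exposed for 3 min to graded concentrations of CCK or the test peptide, and lysed. Read-out was pT402 PAK2 western blot with total PAK2 as loading control, by chemiluminescence densitometry. Values are % of 100 nM CCK response; n=5; EC50 by curve fitting.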

[9] = system: CCK1 / CCK2 receptors in pancreatic acini (pT402 PAK2); type: cell-based, rat; conditions: gastrin (CCKB agonist) 10 nM, A71378 (CCKA receptor agonist) 30 nM, 1 min

Compound: CNc1ccc2oc(C[C@H]3O[C@@]4(CC[C@H]3C)O[C@H]([C@H](C)C(=O)c3ccc[nH]3)[C@H](C)C[C@H]4C)nc2c1C(=O)O [A23187]
- effect on PAK2 phosphorylation [1]: have no effect on PAK2

Compound: CN(C)CCCn1cc(C2=C(c3c[nH]c4ccccc34)C(=O)NC2=O)c2ccccc21 [GFX]
- TPA-induced pT402 PAK2 phosphorylation after pretreatment ([2]; pretreatment GF109203X 5 μM 1 h, then TPA 1 μM 5 min, TPA alone 319±45): 100±26 % of control

Compound: Oc1ccc2ccccc2c1SSc1c(O)ccc2ccccc12 [IPA-3, 1,1′-Dithiodi-2-naphthtol]
- PAK2 inhibition [3]: 70%
- PAK2 inhibition ([3]; listed as IPA3): approximately 70%
- basal pT402 PAK2 phosphorylation with inhibitor ([3]; PP2 10 μM 1 h or IPA-3 40 μM 15 min, no stimulant): 32±6 % of control
- effect on CCK-activation of PAK2 (abstract, words) ([3]; rat pancreatic acini): partially inhibited
- CCK induced phosphorylation of p42/44 with inhibitor ([4]; IPA-3 40 μM, then CCK 0.3 nM, p<0.05): 64±4 % of CCK 0.3 nM alone
- effect on CCK-induced ERK1/2 activation (abstract, words) ([4]; rat pancreatic acini): reduced
- reduction of bombesin-induced increase in amylase release ([5]; 40 μM IPA3, bombesin 10 nM): 55 % of the maximal bombesin-induced stimulation
- reduction of CCK-induced increase in amylase release ([5]; 40 μM IPA3, both concentrations of CCK (0.01, 0.1 nM)): 63 % of maximal CCK stimulation
- Amylase secretion (% total), inhibitor with CCK 0.01 nM [5]: 7.5 ± 1.3ˆ % total
- Amylase secretion (% total), inhibitor with CCK 0.1 nM [5]: 9.6 ± 0.6ˆ % total
- Amylase secretion (% total), inhibitor with bombesin [5]: 10.3± 0.9ˆ % total
- Amylase secretion (% total), inhibitor without secretagogue [5]: 5.2 ± 0.5 % total
- effect on amylase release induced by CCK or bombesin (abstract, words) ([5]; rat pancreatic acini): reduced

Compound: Oc1ccc2cc(SSc3ccc4cc(O)ccc4c3)ccc2c1 [Pir 3,5, 6,6′-Dithiodi-2-naphthtol]
- Amylase secretion (% total), inhibitor with CCK 0.01 nM [5]: 12.6 ± 0.8 % total
- Amylase secretion (% total), inhibitor with CCK 0.1 nM [5]: 14.7± 1.0 % total
- Amylase secretion (% total), inhibitor with bombesin [5]: 14.4 ± 1.2 % total
- Amylase secretion (% total), inhibitor without secretagogue [5]: 4.3 ± 0.9 % total
- effect on stimulated enzyme secretion ([5]; Pir3,5 40 μM, CCK or bombesin): had no effect on stimulated enzyme secretion

Compound: CCCCCCCCCCCCCC(=O)O[C@@H]1[C@@H](C)[C@@]2(O)[C@@H](C=C(CO)C[C@]3(O)C(=O)C(C)=C[C@@H]23)[C@@H]2C(C)(C)[C@]12OC(C)=O [TPA, 12-O-tetradecanoylphorbol-13-acetate]
- PAK2 activation (abstract, words) [6]: activated

Compound: C[N+](C)(C)CCOC(N)=O [carbachol]
- PAK2 activation (abstract, words) [6]: activated

Compound: COOH-terminal octapeptide of cholecystokinin [CCK]
- PKC-independent activation of PAK2 that was also PLC-independent ([2]; CCK1 receptor stimulation): 40%
- PAK2 activation (abstract, words) [6]: activated
- T402 PAK2 phosphorylation at 1 minute ([7]; mean ± S.E. of 5 experiments): 275±17 % of control
- T402 PAK2 phosphorylation at 3 min ([7]; 3 min, CCK 100 nM, mean ± S.E. of 5 experiments, p<0.05): 298±26 % of control
- duration of increase in phospho-T402 PAK2 [7]: over 15 min
- time of maximum T402 PAK2 phosphorylation [7]: 3 min
- subsequent partial decrease of PAK2 activation after rapid increase ([7]; CCK 100 nM, sustained over time): 40%
- maximal stimulation of T402 PAK2 phosphorylation ([8]; 100 nM CCK): 452±70 % of control
- concentration at which increase in T402 PAK2 phosphorylation is detectable [8]: 10 pM
- concentration of maximal stimulation of T402 PAK2 phosphorylation [8]: 100 nM
- increase in amylase release ([5]; 0.01 nM CCK): 313±57%
- increase in amylase release ([5]; 0.1 nM CCK): 413±11%
- Amylase secretion (% total), no inhibitor ([5]; CCK 0.01 nM): 11.9 ± 2.2 % total
- Amylase secretion (% total), no inhibitor ([5]; CCK 0.1 nM): 15.7 ± 0.4 % total

Compound: Endothelin-1: interacts with ET-1 and ET-3 receptors in the pancreatic acinar cell (CSCSSLMDKECVYFCHLDIIW; ends and bridges not checked; cysteine pairing not given here; UniProt P05305 53-73, looked up)
- effect on phosphorylation of (T402) PAK2 [6]: did not produce any effect upon T402 PAK2 phosphorylation

Compound: Epidermal growth factor [EGF]
- T402 PAK2 phosphorylation by growth factors, % of control [6]: 195±28 of control
- PAK2 activation (abstract, words) [6]: activated
- T402 PAK2 phosphorylation at 1 minute ([7]; mean ± S.E. of 5 experiments): 300±30 % of control
- duration of increase in phospho-T402 PAK2 [7]: ≤ 3 min
- time of maximum T402 PAK2 phosphorylation [7]: 1 min

Compound: Insulin: pancreatic growth factor
- T402 PAK2 phosphorylation by growth factors, % of control [6]: 210±44 of control
- effect of growth factors on PAK2 threonine 402 phosphorylation [6]: did not quite reach statistical significance

Compound: basic fibroblast growth factor [bFGF]
- T402 PAK2 phosphorylation by growth factors, % of control [6]: 228±37 of control
- PAK2 activation (abstract, words) [6]: activated

Compound: bombesin: pancreatic secretagogue that activates phospholipase C
- PAK2 activation (abstract, words) [6]: activated
- Amylase secretion (% total), no inhibitor ([5]; bombesin 10 nM): 15.2 ± 0.8 % total

Compound: gastrin
- effect of selective receptor agonist on pT402 PAK2 phosphorylation [9]: did not produce any increase in pT402 PAK2 phosphorylation

Compound: hepatocyte growth factor [HGF]
- effect of growth factors on PAK2 threonine 402 phosphorylation [6]: had no effect

Compound: insulin-like growth factor 1 [IGF-1]
- effect of growth factors on PAK2 threonine 402 phosphorylation [6]: had no effect

Compound: platelet-derived growth factor [PDGF]
- T402 PAK2 phosphorylation by growth factors, % of control [6]: 240±44 of control
- PAK2 activation (abstract, words) [6]: activated

Compound: secretin: gastrointestinal hormone activating adenylate cyclase
- effect on phosphorylation of (T402) PAK2 [6]: did not increase phosphorylation of (T402) PAK2

Compound: vasoactive intestinal peptide (HSDAVFTDNYTRLRKQMAVKKYLNSILN; ends and bridges not checked; UniProt P01282 125-152, looked up) [VIP]
- effect on phosphorylation of (T402) PAK2 [6]: did not increase phosphorylation of (T402) PAK2

Source: article PMC5474308 (Biochimica et biophysica acta, 2015)
